Data from ChEMBL document CHEMBL1132593, “Structure-activity relationships of pyrazole derivatives as cannabinoid receptor antagonists” (J Med Chem, 1999).

Columns and labels:
[1] = test system: Cannabinoid receptor CB1 (Rattus norvegicus) and CB2 (Mus musculus); test: Ratio of the binding affinities against rat CB1 to that of mouse CB2; activity value is 1:37
Mus musculus [2] = species on record: Mus musculus; test: Dissociation constant [1000(nM)] in mouse isolated vas deferens using the cannabinoid receptor agonist.; type: functional, organism-based
Summary of the method: (§1)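 Mouse isolated vas deferens. Antagonist tested at the stated concentration against WIN55,212-2 inhibition of electrically evoked contractions. Drugs dispersed in saline with two parts Tween 80 by weight, with Tween 80 as the reference. Dose ratio (95% confidence limits) from a symmetrical 2+2 dose parallel line assay. Kd from (x−1) = B/Kd.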

Cannabinoid receptor 1 = Cannabinoid receptor 1 (Rattus norvegicus, UniProt P20272); test: Binding affinity against Cannabinoid receptor 1 in rat forebrain
Cannabinoid receptor 2 = Cannabinoid receptor 2 (Mus musculus, UniProt P47936); test: Binding affinity against Cannabinoid receptor 2 in mouse spleen; type: tissue-based
Summary of the method: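 Membranes from frozen mouse spleen (CB2), about 50 μg, prepared in silanized tubes. Incubated 1 h at 30 °C in TME with 0.1% fatty-acid-free BSA, 0.8 nM [3H]2 and varying ligand concentrations. Filtration, four ice-cold washes with buffer containing 0.5% BSA, then scintillation counting. Nonspecific binding defined with 100 nM 2. Three independent experiments in duplicate, normalized to specific binding; 95% confidence limits.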

Cavia porcellus [3] = species on record: Cavia porcellus; test: Dissociation constant [1000(nM)] in myenteric plexus-longitudinal muscle of guinea pig small intestine using the cannabinoid receptor agonist.; type: functional, organism-based
Summary of the method: (§2)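 Guinea pig small intestine myenteric plexus-longitudinal muscle. Antagonist tested at the stated concentration against WIN55,212-2 inhibition of electrically evoked contractions. Drugs mixed with two parts Tween 80 by weight and dispersed in saline; Tween 80 served as the reference. Dose ratio from a symmetrical (2+2) dose parallel line assay on the steepest part of the curve. Kd = B/(x−1).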

[4] = target: T1, Cannabinoid receptor (Homo sapiens) (UniProt P34972+P21554); test: Ratio of the binding affinities against rat CB1 to that of mouse CB2; activity value is 1:7.2; type: protein assay
Mus musculus [5] = species on record: Mus musculus; test: Dissociation constant [31.6(nM)] in mouse isolated vas deferens using the cannabinoid receptor agonist.; type: functional, organism-based
Summary of the method: as §1

Cavia porcellus [6] = species on record: Cavia porcellus; test: Dissociation constant [100(nM)] in myenteric plexus-longitudinal muscle of guinea pig small intestine using the cannabinoid receptor agonist.; type: functional, organism-based
Summary of the method: as §2

[7] = target: T1, Cannabinoid receptor (Homo sapiens); test: Ratio of the binding affinities against rat CB1 to that of mouse CB2; activity value is 1:85; type: protein assay
Mus musculus [8] = species on record: Mus musculus; test: Dissociation constant [316(nM)] in mouse isolated vas deferens using the cannabinoid receptor agonist.; type: functional, organism-based
Summary of the method: as §1

[9] = target: T1, Cannabinoid receptor (Homo sapiens); test: Ratio of the binding affinities against rat CB1 to that of mouse CB2; activity value is 1:17; type: protein assay
[10] = test system: Cannabinoid receptor CB1 (Rattus norvegicus) and CB2 (Mus musculus); test: Ratio of the binding affinities against rat CB1 to that of mouse CB2; activity value is 1:2.7

Cannabinoid receptor 1, sequence (P20272 whole entry): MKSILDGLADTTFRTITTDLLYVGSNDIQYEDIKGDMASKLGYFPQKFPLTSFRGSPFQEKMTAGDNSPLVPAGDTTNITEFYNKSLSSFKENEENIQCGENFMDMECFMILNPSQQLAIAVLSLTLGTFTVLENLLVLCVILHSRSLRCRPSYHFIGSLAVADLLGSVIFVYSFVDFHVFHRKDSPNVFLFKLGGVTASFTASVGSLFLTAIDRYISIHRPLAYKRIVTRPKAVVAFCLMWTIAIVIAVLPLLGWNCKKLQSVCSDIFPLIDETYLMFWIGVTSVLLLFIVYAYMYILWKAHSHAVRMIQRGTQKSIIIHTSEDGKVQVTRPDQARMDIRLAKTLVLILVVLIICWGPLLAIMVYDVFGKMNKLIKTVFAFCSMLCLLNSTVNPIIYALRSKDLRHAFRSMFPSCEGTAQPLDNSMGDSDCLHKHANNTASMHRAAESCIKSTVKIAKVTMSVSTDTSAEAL
Cannabinoid receptor 2, sequence (P47936 whole entry): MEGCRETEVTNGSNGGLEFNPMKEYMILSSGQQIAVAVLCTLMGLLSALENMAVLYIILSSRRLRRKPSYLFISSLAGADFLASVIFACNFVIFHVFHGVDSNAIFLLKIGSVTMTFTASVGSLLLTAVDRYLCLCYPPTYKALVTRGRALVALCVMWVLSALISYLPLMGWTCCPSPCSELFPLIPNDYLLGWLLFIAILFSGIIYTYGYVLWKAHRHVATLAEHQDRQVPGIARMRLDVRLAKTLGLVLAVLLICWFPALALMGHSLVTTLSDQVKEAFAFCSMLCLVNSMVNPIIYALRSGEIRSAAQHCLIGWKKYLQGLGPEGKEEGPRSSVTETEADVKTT
T1 sequence (P21554 whole entry, looked up): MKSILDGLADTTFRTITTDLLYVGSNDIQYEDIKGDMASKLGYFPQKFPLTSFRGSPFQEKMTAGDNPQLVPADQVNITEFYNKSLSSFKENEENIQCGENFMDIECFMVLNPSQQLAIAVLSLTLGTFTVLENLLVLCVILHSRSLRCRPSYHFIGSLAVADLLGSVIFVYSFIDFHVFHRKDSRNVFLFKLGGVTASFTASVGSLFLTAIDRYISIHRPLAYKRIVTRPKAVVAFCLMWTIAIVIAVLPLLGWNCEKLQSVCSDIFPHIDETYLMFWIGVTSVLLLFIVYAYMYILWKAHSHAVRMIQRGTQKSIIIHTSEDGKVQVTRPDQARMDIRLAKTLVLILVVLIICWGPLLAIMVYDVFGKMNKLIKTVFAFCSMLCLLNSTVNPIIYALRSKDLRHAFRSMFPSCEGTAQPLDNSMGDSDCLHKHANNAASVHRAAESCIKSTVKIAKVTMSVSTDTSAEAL
T1 sequence (P34972 whole entry, looked up): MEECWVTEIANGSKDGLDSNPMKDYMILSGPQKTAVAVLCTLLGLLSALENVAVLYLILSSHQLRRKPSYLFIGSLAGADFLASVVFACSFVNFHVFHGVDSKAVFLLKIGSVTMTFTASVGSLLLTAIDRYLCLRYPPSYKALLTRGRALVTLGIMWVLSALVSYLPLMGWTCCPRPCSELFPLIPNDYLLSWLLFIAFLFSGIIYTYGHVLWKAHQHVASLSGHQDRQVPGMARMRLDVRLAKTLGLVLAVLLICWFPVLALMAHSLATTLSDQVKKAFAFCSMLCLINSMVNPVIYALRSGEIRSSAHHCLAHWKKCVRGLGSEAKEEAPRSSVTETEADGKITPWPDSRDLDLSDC

Row | SMILES | Ki (Cannabinoid receptor 1) | Ki (Cannabinoid receptor 2) | Kd (Cavia porcellus [3]) | other results
1 | Cc1c(C(=O)N2CCCCC2)nn(-c2ccc(Cl)cc2Cl)c1-c1ccc(Br)cc1 | 125 nM | 4580 nM | 4.72 nM | Ratio [1]: 37; Kd (Mus musculus [2]): 172 nM
2 | Cc1c(C(=O)NN2CCCCC2)nn(-c2ccc(Cl)cc2Cl)c1-c1ccc(I)cc1 |  |  |  | Kd (Mus musculus [5]): 0.5 nM; Kd (Cavia porcellus [6]): 0.22 nM
3 | Cc1c(C(=O)Nc2ccccc2)nn(-c2ccc(Cl)cc2Cl)c1-c1ccc(Br)cc1 | 31.1 nM | 6750 nM |  | Ratio [9]: 217
4 | Cc1c(C(=O)NN2CCCCC2)nn(-c2ccc(Cl)cc2Cl)c1-c1ccccc1N | 346 nM | 931 nM |  | Kd (Mus musculus [2]): 118 nM; Kd (Cavia porcellus [6]): 11.2 nM; Ratio [10]: 2.7
5 | Cc1c(C(=O)NCCO)nn(-c2ccc(Cl)cc2Cl)c1-c1ccc(Br)cc1 | 1120 nM | 19000 nM |  | 
6 | Cc1c(C(=O)NN2CCCCC2)nn(-c2ccc(Cl)cc2Cl)c1-c1ccc([N+](=O)[O-])cc1 | 57.5 nM | 252 nM | 2.9 nM | Kd (Mus musculus [8]): 5.31 nM
7 | Cc1c(C(=O)NN2CCOCC2)nn(-c2ccc(Cl)cc2Cl)c1-c1ccc(Br)cc1 | 53.9 nM | 2450 nM |  | 
8 | Cc1c(C(=O)NN2CCCCC2)nn(-c2ccc(Cl)cc2Cl)c1-c1ccc(Br)cc1 | 16.8 nM | 1430 nM |  | Kd (Mus musculus [5]): 2.64 nM; Ratio [7]: 85; Kd (Cavia porcellus [6]): 0.32 nM
9 | Cc1c(C(=O)NN2CCCCC2)nn(-c2ccc(Cl)cc2Cl)c1-c1ccccc1I | 53.8 nM | 577 nM | 5.87 nM | Kd (Mus musculus [5]): 7.83 nM
10 | Cc1c(C(=O)N2CCN(C)CC2)nn(-c2ccc(Cl)cc2Cl)c1-c1ccc(Br)cc1 | 326 nM | 2340 nM | 12.3 nM | Kd (Mus musculus [2]): 325 nM
11 | Cc1c(C(=O)NN2CCCCC2)nn(-c2ccc(Cl)cc2Cl)c1-c1ccc(Cl)cc1 [RIMONABANT] |  |  |  | Kd (Mus musculus [5]): 1.98 nM; Kd (Cavia porcellus [6]): 0.25 nM

The next lines start with results.

Row | Ki (Cannabinoid receptor 1) | Ki (Cannabinoid receptor 2) | Kd (Cavia porcellus [3]) | SMILES | other results
12 | 11.7 nM | 1010 nM |  | Cc1c(C(=O)NC2CCCCC2)nn(-c2ccc(Cl)cc2Cl)c1-c1ccc(Br)cc1 | Ratio [4]: 87
13 | 183 nM | 744 nM |  | CCc1c(C)c(C(=O)NN2CCCCC2)nn1-c1ccc(Cl)cc1Cl | 
14 | 7.85 nM | 215 nM | 0.38 nM | Cc1c(C(=O)NN2CCCCCC2)nn(-c2ccc(Cl)cc2Cl)c1-c1ccc(Br)cc1 | Ratio [7]: 28; Kd (Mus musculus [8]): 6.8 nM
15 | 255 nM | 691 nM | 5.96 nM | Cc1c(C(=O)NN2CCCCC2)nn(-c2ccc(Cl)cc2Cl)c1-c1ccccc1[N+](=O)[O-] | Kd (Mus musculus [8]): 25.4 nM; Ratio [10]: 2.7
16 | 81.5 nM | 958 nM |  | Cc1c(C(=O)NN2CCCCC2)nn(-c2ccc(Cl)cc2Cl)c1-c1ccc(N)cc1 | Kd (Cavia porcellus [6]): 2.63 nM; Kd (Mus musculus [8]): 42.6 nM
17 | 76.7 nM | 1260 nM |  | Cc1c(C(=O)N(C)C2CCCCC2)nn(-c2ccc(Cl)cc2Cl)c1-c1ccc(Br)cc1 | 
18 |  | 217 nM | 7 nM | Cc1c(C(=O)NN2CCCCC2)nn(-c2ccc(Cl)cc2Cl)c1-c1ccccc1 | Kd (Mus musculus [8]): 28 nM
19 |  | 836 nM |  | Cc1c(C(=O)NN2CCCCC2)nn(-c2ccc(Cl)cc2)c1-c1ccc(Cl)cc1 | 
